PMC5559291 (Journal of the American Chemical Society, 2015)
Like-named read-outs stand apart in the source and are kept apart here.

Assays:
Sedimentation velocity = assay type: physicochemical
[1] = assay type: physicochemical; conditions: from sedimentation velocity on diluted samples
In short: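 Diluted neutral-pH and protofibril Aβ40 samples were loaded into 12 mm path-length cells, equilibrated 2 h at 20.0° C, and spun at 20,000-50,000 rpm. Detection used absorbance at 280 nm and Rayleigh interference. Data were analysed as continuous c(s) distributions of Lamm equation solutions with maximum-entropy regularization, and sedimentation coefficients were corrected to 20° C water.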

[2] = assay type: physicochemical
[3] = Size exclusion chromatography; assay type: physicochemical; conditions: protofibril sample; SEC deemed unreliable by the authors
In short: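 Superose 6 10/300 GL column (Vc = 24 ml); 50 μl Aβ40 sample injected and eluted at 0.5 ml/min. The column was equilibrated in either 10 mM sodium phosphate (pH 7.4) or 20 mM NaOH, with or without 150 mM NaCl. Apparent molecular weight was read from elution volume.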

[4] = Persistence of Aβ40 protofibrils in quiescent solution; assay type: physicochemical
[5] = typical values; cited from earlier work
[6] = ref 7c, 7d, cited from earlier work
[7] = 37° C; cited from earlier work
[8] = protofibril sample, 2.0 mM Aβ40

Substance	apparent molar mass of slowly sedimenting species (Sedimentation velocity; neutral pH sample, 2.0 mM Aβ40) [kDa]	estimated molar masses of aggregates (Sedimentation velocity; neutral pH sample, 2.0 mM Aβ40)	sedimentation coefficients of aggregates (broadly distributed around) (Sedimentation velocity; neutral pH sample, 2.0 mM Aβ40)	aggregates as fraction of the loading signal (Sedimentation velocity; neutral pH sample, 2.0 mM Aβ40, pH 7.5)	sedimentation coefficient of slowly sedimenting species (Sedimentation velocity; neutral pH sample, 2.0 mM Aβ40, remaining material) [S]	apparent molar masses of rapidly sedimenting species (Sedimentation velocity; [8])	fraction of material consisting of rapidly sedimenting species (Sedimentation velocity; [8])	quasi-equilibrium solubility of Aβ40 assemblies ([1]; neutral pH sample)	quasi-equilibrium solubility of Aβ40 assemblies ([1]; protofibril sample)	monomeric fraction ([2]; high pH samples) [%]	fraction of protofibrillar assemblies ([2]; protofibril samples) [%]	apparent molecular weight of a large fraction of material [3]	stability of protofibrils ([4]; quiescent solutions at pH 7.5, TEM)	persistence of protofibrils ([4]; room temperature, without sonication or agitation of the Aβ40 solution)	quasi-equilibrium solubility of mature fibrils [5]	incubation time for evolution of spherical assemblies to mature fibrils ([6]; TEM, without sonication or agitation)	size of long-lived spherical assemblies ([6]; formed at 4° C, pH 7.4, 100 μM peptide) [kDa]	time for subsequent conversion to fibrils [7] [days]
Aβ40: 40-residue amyloid-β peptide, made by FMOC solid-phase synthesis	4.7	around 0.4 MDa	around 11 S	approximately 75%	~0.6	roughly 10 MDa	approximately 95%	greater than 10 μM	greater than 10 μM	> 90	> 90	greater than 1 MDa	stable for at least several weeks	at least 20 days	less than 1 μM	more than 50 h	~650	–
Aβ42: 42-residue amyloid-β peptide; literature results only	–	–	–	–	–	–	–	–	–	–	–	–	–	–	–	–	–	≤ 12
